ChEMBL document CHEMBL1122595, “Stereochemical considerations and the antiinflammatory activity of 6-amino-6,7,8,9-tetrahydro-5H-benzocyclohepten-5-ols and related derivatives” (1984)

What was measured:
Rattus norvegicus [1] = experiment: Antiinflammatory activity in rats by using reverse passive Arthus reaction (RPAR) assay at dose level of 50 mg/Kg by peroral administration; format: functional
How it was run: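 Rats fasted 24 h before and during study, water ad libitum; groups of at least six dosed by gavage in methylcellulose 1 h before iv (penile vein) BSA 1 mg sensitization under light ether; 1 h later subplantar anti-BSA 0.1 mg in right hind paw. Paw volume by mercury plethysmograph immediately and 2 h postchallenge; percent inhibition vs MC controls, ANOVA (Duncan, Dunnett).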

Rattus norvegicus [2] = species: Rattus norvegicus; experiment: The relative potency was evaluated by considering the potency of indomethacin as 1; format: functional
How it was run: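 Rat reverse passive Arthus paw oedema (oral gavage in methylcellulose 1 h before iv BSA, subplantar anti-BSA 1 h later, plethysmograph change over 2 h); three to five dose points; ED50 and potency relative to indomethacin standard derived by linear regression.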

| Structure (SMILES) | Inhibitory response (Rattus norvegicus [1]) | Relative potency (Rattus norvegicus [2]) |
| --- | --- | --- |
| NC[C@@H]1c2ccccc2CCC[C@H]1O | 0% |  |
| COc1ccc2c(c1)C(O)C(N)CCC2 (stereo in doubt; 4i) | 98% | 0.75 |
| CC(C)Sc1ccc2c(c1)C(O)C(N)CCC2 (stereo unspecified) | 39% |  |
| NC1CCCc2ccc(Cl)cc2C1O (stereo in doubt; 4z) | 94% | 0.34 |
| NC[C@H]1c2ccccc2CCC[C@H]1O | 8% |  |
| Cc1ccc2c(c1)CCCC1NC(=O)OC21 (stereo unspecified) | 28% |  |
| CC(C)Oc1ccc2c(c1)C(O)C(N)CCC2 (stereo in doubt; 4m) | 77% | 0.18 |
| Cl.N[C@@H]1CSCc2ccccc2[C@@H]1O | 2% |  |
| Cc1ccc2c(c1)CCCC(N)C2O (stereo unspecified) | 93% | 0.05 |
| CSc1ccc2c(c1)C(O)C(N)CCC2 (stereo in doubt; 4l) | 11% | 0.02 |
| CC(C)c1ccc2c(c1)C1OC(=O)NC1CCC2 (stereo in doubt; 19h) | 7% |  |
| O=C1NC2CCCc3cc(Cl)ccc3C2O1 (stereo in doubt; 19e) | 9% |  |
| COc1cc2c(cc1SC)C(O)C(N)CCC2 (stereo in doubt; 4gg) | 29% |  |
| NC1CCCc2ccc(F)cc2C1O (stereo unspecified) | 96% | 0.15 |
| O=C1NC2CCCc3ccc(Cl)cc3C2O1 (stereo in doubt; 20h) | 29% |  |
| COc1cc2c(cc1OC)C(O)C(N)CCC2.Cl (stereo in doubt; 4dd) | 93% | 0.2 |
| COc1ccc2c(c1)CCCC1NC(=O)OC21 (stereo unspecified) | 0% |  |
| O=C1NC2CCCc3ccc(F)cc3C2O1 (stereo in doubt; 20i) | 78% | 0.03 |
| N[C@@H]1CCCc2cccnc2[C@@H]1O | 28% |  |
| Cl.N[C@@H]1CCCc2cccnc2[C@@H]1O | 36% |  |

| Structure (SMILES) | Inhibitory response (Rattus norvegicus [1]) | Relative potency (Rattus norvegicus [2]) |
| --- | --- | --- |
| CC(C)(C)C(=O)OCOc1ccc2c(c1)C(O)C(N)CCC2 (stereo in doubt; 4r) | 3% |  |
| C[S+]([O-])c1ccc2c(c1)C(O)C(N)CCC2 (stereo unspecified) | 7% |  |
| CC(C)c1ccc2c(c1)C1OC(=O)NC1CCC2 (stereo in doubt; 20g) | 37% |  |
| COc1cc2c(cc1OC)C(O)C(N)CCC2.Cl (stereo in doubt; 4ee) | 13% | 0.03 |
| COc1ccc2c(c1)CCCC(N)C2O (stereo unspecified) | 80% | 0.1 |
| O=C1NC2CCCc3cc(F)ccc3C2O1 (stereo in doubt; 19f) | 39% |  |
| Cl.NC1CCCc2ccccc2C1O (stereo in doubt; 4c) | 11% | 0.02 |
| COc1cc2c(cc1[S+](C)[O-])C(O)C(N)CCC2 (stereo in doubt; 4hh) | 8% |  |
| COc1ccc2c(c1)C(O)C(N)CCC2 (stereo in doubt; 4j) | 13% | 0.02 |
| CC(C)Oc1ccc2c(c1)C(O)C(N)CCC2 (stereo in doubt; 4n) | 4% |  |
| NC1CCCc2ccc(SCc3ccccc3)cc2C1O (stereo in doubt; 4w) | 31% |  |
| O=C1NC2CCCc3cc(F)ccc3C2O1 (stereo in doubt; 20e) | 96% | 0.04 |
| O=C1NC2CCCc3cc(Cl)ccc3C2O1 (stereo in doubt; 20d) | 18% |  |
| Cl.NC1CCCc2ccc([N+](=O)[O-])cc2C1O (stereo unspecified) | 100% | 0.25 |
| Cl.NC1CCCc2ccccc2C1O (stereo in doubt; 4b) | 98% | 0.15 |
| CS(=O)(=O)c1ccc2c(c1)C(O)C(N)CCC2 (stereo unspecified) | 5% |  |
| Cl.NC1CCCc2ccccc2C1O (stereo in doubt; 4a) | 93% |  |
| CC(=O)Nc1ccc2c(c1)C(O)C(N)CCC2 (stereo unspecified) | 18% |  |
| CC(C)c1ccc2c(c1)C(O)C(N)CCC2 (stereo unspecified) | 100% | 0.12 |
| O=C1NC2CCCc3ccccc3C2O1 (stereo in doubt; 19b) | 24% |  |

| Structure (SMILES) | Inhibitory response (Rattus norvegicus [1]) | Relative potency (Rattus norvegicus [2]) |
| --- | --- | --- |
| Cl.NC1CCCc2cc(F)ccc2C1O (stereo unspecified) | 100% | 0.18 |
| NC1CCCc2ccc(Cl)cc2C1O (stereo in doubt; 4aa) | 44% |  |
| O=C1NC2CCCc3ccccc3C2O1 (stereo in doubt; 19a) | 77% |  |
| CC(C)(C)C(=O)OCOc1ccc2c(c1)C(O)C(N)CCC2 (stereo in doubt; 4q) | 16% |  |
| COc1cc2c(cc1SC)C(O)C(N)CCC2 (stereo in doubt; 4ff) | 81% | 0.05 |
| CSc1ccc2c(c1)CCCC(N)C2O (stereo unspecified) | 84% | 0.04 |
| NC1CCCc2ccc(SCc3ccccc3)cc2C1O (stereo in doubt; 4v) | 99% |  |
| COc1cc2c(cc1[S+](C)[O-])C(O)C(N)CCC2 (stereo in doubt; 4ii) | 0% |  |
| O=C1N[C@@H]2CCCc3cccnc3[C@@H]2O1 | 82% | 0.3 |
| O=C1NC2CCCc3ccccc3C2O1 (stereo in doubt; 20a) | 92% | 0.06 |
| NC1CCCc2cc(Cl)ccc2C1O (stereo unspecified) | 94% | 0.08 |
| CSc1ccc2c(c1)C(O)C(N)CCC2 (stereo in doubt; 4k) | 90% | 0.56 |
| O=C1NC2CCCc3ccc(Cl)cc3C2O1 (stereo in doubt; 19i) | 9% |  |
| COc1ccc2c(c1)C1OC(=O)NC1CCC2 (stereo in doubt; 20f) | 24% |  |
| O=C1NC2CCCc3ccc(F)cc3C2O1 (stereo in doubt; 19j) | 19% |  |
| COc1ccc2c(c1)C1OC(=O)NC1CCC2 (stereo in doubt; 19g) | 20% |  |
| COc1cc2c(cc1OC)C(O)C(N)CCCC2.Cl (stereo unspecified) | 0% |  |
| NC[C@@H](O)c1ccccc1 | 21% |  |
